Assay results taken from ChEMBL document CHEMBL4190195, “Bioactive Glycosides from the Twigs of Litsea cubeba” (J Nat Prod, 2017).
Each block holds one compound with its values, some of them ahead of it. Calls of active or inactive are those of the source. The rule behind the calls is not given here.

Columns and labels:
HepG2 = assay: Cytoprotection against 8 mM acetaminophen-induced human HepG2 cells assessed as cell viability at 10 uM after 24 hrs by MTT assay (reference value: 0 +/- 2%); assay type: functional; details: in the assay text read “after 48 hrs” for “after 24 hrs”
Outline: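 HepG2 cells seeded at 1.5 × 10^4 cells/well in DMEM and grown 24 h at 37 °C, 5% CO2. Compound (10 μM) then added together with 8 mM acetaminophen; bicyclol 10 μM plus 8 mM acetaminophen served as reference. Cultured 48 h, then 0.5 mg/mL MTT for 4 h, formazan OD read at 570 nm. Mean ± SD of four independent experiments; Student's t-test.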

Histone deacetylase 1 = Histone deacetylase 1 (Homo sapiens, UniProt Q13547); assay: Inhibition of HDAC1 (unknown origin) using H3(1 to 21)K9 after 60 mins by fluorescence assay
Histone deacetylase 1, sequence (Q13547 whole entry): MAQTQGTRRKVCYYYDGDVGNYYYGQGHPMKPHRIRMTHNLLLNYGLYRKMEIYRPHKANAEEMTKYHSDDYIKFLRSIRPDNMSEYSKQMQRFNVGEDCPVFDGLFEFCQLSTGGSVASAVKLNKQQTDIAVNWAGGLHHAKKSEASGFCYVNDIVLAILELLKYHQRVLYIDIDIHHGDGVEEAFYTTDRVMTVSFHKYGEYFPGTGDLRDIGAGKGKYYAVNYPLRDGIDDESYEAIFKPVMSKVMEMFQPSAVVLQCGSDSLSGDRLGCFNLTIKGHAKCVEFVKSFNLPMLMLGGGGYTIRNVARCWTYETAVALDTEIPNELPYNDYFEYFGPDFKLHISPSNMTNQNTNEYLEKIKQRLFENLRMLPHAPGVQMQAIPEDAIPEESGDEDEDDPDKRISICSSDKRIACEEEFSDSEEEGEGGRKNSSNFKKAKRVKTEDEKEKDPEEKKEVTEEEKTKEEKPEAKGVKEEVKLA

A549 = assay: Cytotoxicity against human A549 cells assessed as growth inhibition at 10 uM after 72 hrs by coulter counting method; assay type: functional, cell-based
Peritoneal macrophage = assay: Inhibition of LPS-induced TNFalpha secretion in C57BL6J mouse peritoneal macrophages at 10 uM after 24 hrs; assay type: functional, cell-based
HCT-8 = assay: Cytotoxicity against human HCT8 cells assessed as growth inhibition at 10 uM after 72 hrs by coulter counting method; assay type: functional, cell-based
A2780 = assay: Cytotoxicity against human A2780 cells assessed as growth inhibition at 10 uM after 72 hrs by coulter counting method; assay type: functional, cell-based
BGC-823 = assay: Cytotoxicity against human BGC823 cells assessed as growth inhibition at 10 uM after 72 hrs by coulter counting method; assay type: functional, cell-based
Bel-7402 = assay: Cytotoxicity against human Bel7402 cells assessed as growth inhibition at 10 uM after 72 hrs by coulter counting method; assay type: functional, cell-based

SMILES: CCC(=O)c1cc(OC)c(O[C@@H]2O[C@H](CO[C@@H]3O[C@@H](C)[C@H](O)[C@@H](O)[C@H]3O)[C@@H](O)[C@H](O)[C@H]2O)c(OC)c1
Activity (HepG2): 37.6%

SMILES: COC(=O)c1cc(OC)c2c(c1-c1c(CO)cc(OC)c3c1OCO3)OCO2 [BICYCLOL]
Activity (HepG2): 34.8%

SMILES: COc1cc([C@H]2Oc3c(OC)cc(/C=C/CO[C@@H]4O[C@H](CO)[C@@H](O)[C@H](O)[C@H]4O)cc3[C@@H]2CO)cc(OC)c1O[C@@H]1O[C@H](CO)[C@@H](O)[C@H](O)[C@H]1O
Activity (HepG2): 30.5%

IC50 (Histone deacetylase 1): 3.6 µM
SMILES: COc1cc([C@H]2Oc3c(OC)cc(CCCO)cc3[C@@H]2CO)ccc1O[C@@H]1O[C@H](CO)[C@@H](O)[C@H](O)[C@H]1O
Activity (HepG2): 38.4%
growth inhibition (GI) (A549): inactive
inhibition (Peritoneal macrophage): inactive
growth inhibition (GI) (HCT-8): inactive
growth inhibition (GI) (A2780): inactive
growth inhibition (GI) (BGC-823): inactive
growth inhibition (GI) (Bel-7402): inactive

SMILES: COc1cc([C@H]2Oc3c(OC)cc(CCCO)cc3[C@@H]2CO)cc(OC)c1O[C@@H]1O[C@H](CO)[C@@H](O)[C@H](O)[C@H]1O
Activity (HepG2): 31.2%

SMILES: COc1cc([C@H]2Oc3c(OC)cc(CCCO)cc3[C@@H]2CO[C@@H]2O[C@H](CO[C@@H]3O[C@@H](C)[C@H](O)[C@@H](O)[C@H]3O)[C@@H](O)[C@H](O)[C@H]2O)ccc1O
Activity (HepG2): 37.4%

IC50 (Histone deacetylase 1): 4.6 µM
SMILES: O=C(O)/C=C\c1cc2ccoc2cc1O[C@@H]1O[C@H](CO)[C@@H](O)[C@H](O)[C@H]1O
growth inhibition (GI) (A549): inactive
inhibition (Peritoneal macrophage): inactive
growth inhibition (GI) (HCT-8): inactive
growth inhibition (GI) (A2780): inactive
growth inhibition (GI) (BGC-823): inactive
growth inhibition (GI) (Bel-7402): inactive

SMILES: COc1cc([C@@H](O)[C@H](CO)Oc2c(OC)cc(CCC(C)O)cc2OC)cc(OC)c1O[C@@H]1O[C@H](CO)[C@@H](O)[C@H](O)[C@H]1O (some centres not stated)
Activity (HepG2): 38.9%

SMILES: COc1cc([C@H]2Oc3c(OC)cc(/C=C/CO[C@@H]4O[C@H](CO)[C@@H](O)[C@H](O)[C@H]4O)cc3[C@@H]2CO)ccc1O[C@@H]1O[C@H](CO)[C@@H](O)[C@H](O)[C@H]1O
Activity (HepG2): 46%
